Article PMC5621377 (Clinical cancer research : an official journal of the …, 2016)

System: patients with Rb+ advanced solid tumors or lymphomas
Test: Safety assessments, adverse events
Format: in vivo, human
How it was run: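 Oral test compound given daily 3-weeks-on/1-week-off in 28-day cycles, with doses escalated by a Bayesian logistic regression model with overdose control. Safety assessments, including ECGs, were done at baseline and at regular intervals. AEs were graded by CTCAE v4.0 and classed as suspected related to treatment. All patients dosed at least once were included; summaries were descriptive per dose level.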

[1] = 900 mg 3-weeks-on/1-week-off, n = 13
[2] = 1,200 mg 3-weeks-on/1-week-off, n = 3
[3] = RDE 600 mg/day 3-weeks-on/1-week-off
[4] = of 67 patients treated at the RDE

CN(C)C(=O)c1cc2cnc(Nc3ccc(N4CCNCC4)cn3)nc2n1C1CCCC1 [ribociclib] was tested, and the “Anemia, Grade 3/4, AE suspected related to study treatment” value (from here on “Anemia, Grade 3/4, AE suspected related”) [1] was 0 n (%), the “Anemia, Grade All, AE suspected related to study treatment” value (from here on “Anemia, Grade All, AE suspected related”) [1] was 3 (23) n (%) and the “Appetite decreased, Grade 3/4, AE suspected related to study treatment” value [1] was 0 n (%). For the same compound, the “Appetite decreased, Grade All, AE suspected related to study treatment” value (from here on “Appetite decreased, Grade All”) [1] was 1 (8) n (%), the “Blood creatinine increased, Grade 3/4, AE suspected related to study treatment” value [1] was 0 n (%) and the “Blood creatinine increased, Grade All, AE suspected related to study treatment” value (“Blood creatinine increased, Grade All” below) [1] was 2 (15) n (%). For the same compound, the “Diarrhea, Grade 3/4, AE suspected related to study treatment” value [1] was 0 n (%), the “Diarrhea, Grade All, AE suspected related to study treatment” value (shortened to “Diarrhea, Grade All”) [1] was 5 (39) n (%) and the “Fatigue, Grade 3/4, AE suspected related to study treatment” value (shortened to “Fatigue, Grade 3/4, AE suspected related”) [1] was 0 n (%). For the same compound, the “Fatigue, Grade All, AE suspected related to study treatment” value (“Fatigue, Grade All, AE suspected related” below) [1] was 10 (77) n (%), the “Leukopenia, Grade 3/4, AE suspected related to study treatment” value [1] was 4 (31) n (%) and the “Leukopenia, Grade All, AE suspected related to study treatment” value (from here on “Leukopenia, Grade All”) [1] was 9 (69) n (%). The “Lymphopenia, Grade 3/4, AE suspected related to study treatment” value [1] was 4 (31) n (%), the “Lymphopenia, Grade All, AE suspected related to study treatment” value (“Lymphopenia, Grade All” below) [1] was 4 (31) n (%) and the “Nausea, Grade 3/4, AE suspected related to study treatment” value (“Nausea, Grade 3/4, AE suspected related” below) [1] was 0 n (%). The “Nausea, Grade All, AE suspected related to study treatment” value (“Nausea, Grade All, AE suspected related” for short) [1] was 6 (46) n (%), the “Neutropenia, Grade 3/4, AE suspected related to study treatment” value [1] was 5 (39) n (%) and the “Neutropenia, Grade All, AE suspected related to study treatment” value (from here on “Neutropenia, Grade All”) [1] was 9 (69) n (%). The “Thrombocytopenia, Grade 3/4, AE suspected related to study treatment” value [1] was 0 n (%), the “Thrombocytopenia, Grade All, AE suspected related to study treatment” value (“Thrombocytopenia, Grade All” for short) [1] was 6 (46) n (%) and the “Vomiting, Grade 3/4, AE suspected related to study treatment” value [1] was 0 n (%). For the same compound, the “Vomiting, Grade All, AE suspected related to study treatment” value (from here on “Vomiting, Grade All”) [1] was 3 (23) n (%), the “Anemia, Grade 3/4, AE suspected related” value [2] was 1 (33) n (%) and the “Anemia, Grade All, AE suspected related” value [2] was 3 (100) n (%). For the same compound, the “Appetite decreased, Grade 3/4, AE suspected related to study treatment” value [2] was 0 n (%), the “Appetite decreased, Grade All” value [2] was 0 n (%) and the “Blood creatinine increased, Grade 3/4, AE suspected related to study treatment” value [2] was 0 n (%). For the same compound, the “Blood creatinine increased, Grade All” value [2] was 0 n (%), the “Diarrhea, Grade 3/4, AE suspected related to study treatment” value [2] was 0 n (%) and the “Diarrhea, Grade All” value [2] was 2 (67) n (%). For the same compound, the “Fatigue, Grade 3/4, AE suspected related” value [2] was 0 n (%), the “Fatigue, Grade All, AE suspected related” value [2] was 3 (100) n (%) and the “Leukopenia, Grade 3/4, AE suspected related to study treatment” value [2] was 0 n (%). For the same compound, the “Leukopenia, Grade All” value [2] was 0 n (%), the “Lymphopenia, Grade 3/4, AE suspected related to study treatment” value [2] was 0 n (%) and the “Lymphopenia, Grade All” value [2] was 0 n (%). For the same compound, the “Nausea, Grade 3/4, AE suspected related” value [2] was 0 n (%), the “Nausea, Grade All, AE suspected related” value [2] was 3 (100) n (%) and the “Neutropenia, Grade 3/4, AE suspected related to study treatment” value [2] was 1 (33) n (%). The “Neutropenia, Grade All” value [2] was 2 (67) n (%), the “Thrombocytopenia, Grade 3/4, AE suspected related to study treatment” value [2] was 1 (33) n (%) and the “Thrombocytopenia, Grade All” value [2] was 2 (67) n (%). For the same compound, the “Vomiting, Grade 3/4, AE suspected related to study treatment” value [2] was 0 n (%), the “Vomiting, Grade All” value [2] was 3 (100) n (%) and the “Anemia, Grade 3/4, AE suspected related” value (All doses, N = 132) was 4 (3) n (%). The “Anemia, Grade All, AE suspected related” value (All doses, N = 132) was 34 (26) n (%), the “Appetite decreased, Grade 3/4, AE suspected related to study treatment” value (All doses, N = 132) was 0 n (%) and the “Appetite decreased, Grade All” value (All doses, N = 132) was 13 (10) n (%). For the same compound, the “Blood creatinine increased, Grade 3/4, AE suspected related to study treatment” value (All doses, N = 132) was 0 n (%), the “Blood creatinine increased, Grade All” value (All doses, N = 132) was 14 (11) n (%) and the “Diarrhea, Grade 3/4, AE suspected related to study treatment” value (All doses, N = 132) was 2 (2) n (%). For the same compound, the “Diarrhea, Grade All” value (All doses, N = 132) was 31 (23) n (%), the “Fatigue, Grade 3/4, AE suspected related” value (All doses, N = 132) was 3 (2) n (%) and the “Fatigue, Grade All, AE suspected related” value (All doses, N = 132) was 59 (45) n (%). For the same compound, the “Leukopenia, Grade 3/4, AE suspected related to study treatment” value (All doses, N = 132) was 22 (17) n (%), the “Leukopenia, Grade All” value (All doses, N = 132) was 57 (43) n (%) and the “Lymphopenia, Grade 3/4, AE suspected related to study treatment” value (All doses, N = 132) was 21 (16) n (%). The “Lymphopenia, Grade All” value (All doses, N = 132) was 32 (24) n (%), the “Nausea, Grade 3/4, AE suspected related” value (All doses, N = 132) was 2 (2) n (%) and the “Nausea, Grade All, AE suspected related” value (All doses, N = 132) was 56 (42) n (%). The “Neutropenia, Grade 3/4, AE suspected related to study treatment” value (All doses, N = 132) was 36 (27) n (%), the “Neutropenia, Grade All” value (All doses, N = 132) was 60 (46) n (%) and the “Thrombocytopenia, Grade 3/4, AE suspected related to study treatment” value (All doses, N = 132) was 10 (8) n (%). For the same compound, the “Thrombocytopenia, Grade All” value (All doses, N = 132) was 40 (30) n (%), the “Vomiting, Grade 3/4, AE suspected related to study treatment” value (All doses, N = 132) was 0 n (%) and the “Vomiting, Grade All” value (All doses, N = 132) was 34 (26) n (%). For the same compound, the “grade 3/4 neutropenia” value [3] was 28%, the “grade 3/4 thrombocytopenia” value [3] was 9% and the “treatment-related fatigue, grade 3/4” value (all 132 patients) was 2%. The “treatment-related nausea, grade 3/4” value (all 132 patients) was 2%, the “treatment-related neutropenia, all-grade” value (all 132 patients) was 46% and the clinically significant arrhythmias (all patients) was “No clinically significant arrhythmias were observed”. The “patients requiring dose reduction to 400 mg/day” value [4] was 16 and the “patients with dose interruption without reduction” value [4] was 13.
